Assay results taken from ChEMBL document CHEMBL3992520, “Development of the First Two-Pore Domain Potassium Channel TWIK-Related K+ Channel 1-Selective Agonist Possessing in Vivo Antinociceptive Activity” (J Med Chem, 2017).

Columns and labels:
[1] = test system: Mus musculus; experiment: Antinociceptive activity in CD1 mouse assessed as inhibition of acetic acid-induced writhes at 10 mg/kg, sc pretreated for 15 mins followed by acetic acid challenge measured within 20 mins relative to control; assay type: functional
Method in brief: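 Male CD1 mice (20-25 g), n=8 per group, dosed at 10 mg/kg s.c. or with vehicle (5% Tween 80 in 0.9% saline). Dosing was 15 min before i.p. 0.6% acetic acid (10 mL/kg). Abdominal writhes were counted for 20 min. Effect = (mean control writhes − mean test writhes)/mean control writhes ×100.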

[2] = target: T1, Potassium channel subfamily K member 2 (Homo sapiens) (UniProt O95069); experiment: Agonist activity at human TREK1 expressed in xenopus oocytes assessed as increase in K+ current at 20 uM measured at 0 mV by double microelectrode method relative to control; assay type: cell-based
T1 sequence (whole entry): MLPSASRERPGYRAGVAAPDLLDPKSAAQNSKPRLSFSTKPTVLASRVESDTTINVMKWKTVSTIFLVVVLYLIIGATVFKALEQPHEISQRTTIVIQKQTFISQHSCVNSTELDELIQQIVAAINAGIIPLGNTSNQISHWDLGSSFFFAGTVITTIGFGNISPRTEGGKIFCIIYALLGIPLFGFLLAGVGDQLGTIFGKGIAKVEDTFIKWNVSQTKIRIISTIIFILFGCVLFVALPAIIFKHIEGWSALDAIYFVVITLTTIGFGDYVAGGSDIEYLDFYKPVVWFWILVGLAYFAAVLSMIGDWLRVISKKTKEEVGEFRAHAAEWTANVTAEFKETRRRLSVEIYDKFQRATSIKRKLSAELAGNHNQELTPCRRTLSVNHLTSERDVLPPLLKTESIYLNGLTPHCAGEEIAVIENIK

[3] = target: T2, Potassium channel subfamily K member 2 (Bos taurus) (UniProt Q8HY88); experiment: Agonist activity at TREK1 in bovine AZF cells assessed as increase in K+ current at 40 uM by whole-cell patch clamp method relative to control; assay type: cell-based
T2 sequence (whole entry): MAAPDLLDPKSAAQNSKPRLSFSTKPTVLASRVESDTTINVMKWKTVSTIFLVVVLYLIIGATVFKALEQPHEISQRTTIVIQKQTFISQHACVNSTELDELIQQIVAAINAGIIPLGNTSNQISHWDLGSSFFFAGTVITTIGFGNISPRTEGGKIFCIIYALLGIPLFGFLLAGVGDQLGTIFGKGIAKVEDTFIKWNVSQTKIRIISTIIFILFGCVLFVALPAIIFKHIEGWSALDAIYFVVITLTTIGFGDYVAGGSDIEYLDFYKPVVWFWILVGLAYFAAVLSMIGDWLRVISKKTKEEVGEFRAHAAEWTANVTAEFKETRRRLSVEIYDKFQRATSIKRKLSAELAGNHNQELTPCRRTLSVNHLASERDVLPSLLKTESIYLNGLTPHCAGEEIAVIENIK

[4] = test system: Mus musculus; experiment: Antinociceptive activity in CD1 mouse assessed as increase in thermal-stimulus induced paw withdrawal latency at 60 mg/kg, sc measured after 45 mins by hot plate method relative to control; assay type: functional
Method in brief: (§1)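 Male CD1 mice (20-25 g), n=8 per group, given 60 mg/kg s.c. After 5 min acclimatization on a plate at room temperature, mice were placed on a 52 °C hotplate. Latency to forepaw or hindpaw licking or hindpaw flicking was recorded, with a 30 s cut-off. Latency was taken after two consecutive stable baselines, then 30 and 45 min post-dose. Effect = (postdrug − predrug latency)/predrug latency ×100.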

[5] = Half life in rat liver microsomes at 40 mM in presence of NADPH-cofactor by HPLC analysis; assay type: ADME, microsome
[6] = test system: Liver; experiment: Drug metabolism in rat liver microsomes assessed as (E)-2-Cyano-3-(3,4-dihydroxyphenyl)acrylic acid formation at 40 mM in presence of NADPH-cofactor measured after 24 hrs by HPLC analysis; assay type: ADME, microsome; settings: 40000 µM
Method in brief: (§2)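 Incubation mix: rat liver microsomes (20 mg/mL stock), phosphate buffer pH 7.4 and NADPH (40 mM stock). Drug was added from a 40 mM DMSO stock. Samples were vortexed and incubated at 37 °C with stirring.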

[7] = target: T1, Potassium channel subfamily K member 2 (Homo sapiens); experiment: Agonist activity at human TREK1 expressed in HEK293 cells assessed as increase in K+ current at 100 uM measured at +60 mV by whole-cell patch clamp method relative to control; assay type: cell-based
Method in brief: (§3)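 Human TREK-1 (kcnk2) in pIRES2-eGFP was stably expressed in HEK-293 cells under G418 selection, and cells were used 4–48 h after plating. Bath (mM): 140 NaCl, 10 TEA-Cl, 5 KCl, 3 MgCl2, 1 CaCl2, 10 HEPES, pH 7.4. Pipette (mM): 155 KCl, 3 MgCl2, 5 EGTA, 10 HEPES, pH 7.2. Holding was −80 mV, with a step to −100 mV then a 400 ms ramp to +60 mV every 5 s. Read-out was the ratio Imax/I0 taken from I/V curves. Stocks were 20 mM in DMSO.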

[8] = test system: Mus musculus; experiment: Antinociceptive activity in CD1 mouse assessed as increase in thermal-stimulus induced paw withdrawal latency at 60 mg/kg, sc measured after 30 mins by hot plate method relative to control; assay type: functional; method in brief: as §1
[9] = test system: Liver; experiment: Drug metabolism in rat liver microsomes assessed as (E)-2-cyano-3-(1H-indol-2-yl)acrylic acid formation at 40 mM in presence of NADPH-cofactor measured after 24 hrs by HPLC analysis; assay type: ADME, microsome; settings: 40000 µM; method in brief: as §2
[10] = target: T1, Potassium channel subfamily K member 2 (Homo sapiens); experiment: Agonist activity at human TREK1 expressed in HEK293 cells assessed as increase in K+ current at 20 uM measured at +60 mV by whole-cell patch clamp method relative to control; assay type: cell-based; method in brief: as §3
[11] = target: T1, Potassium channel subfamily K member 2 (Homo sapiens); experiment: Agonist activity at human TREK1 expressed in HEK293 cells assessed as increase in K+ current at 10 uM measured at +60 mV by whole-cell patch clamp method relative to control; assay type: cell-based; method in brief: as §3
[12] = test system: Mus musculus; experiment: Antinociceptive activity in CD1 mouse assessed as increase in thermal-stimulus induced paw withdrawal latency at 3 mg/kg, sc measured after 45 mins by hot plate method relative to control; assay type: functional
Method in brief: (§4)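 Male CD1 mice (20–25 g), groups of 8, scored blind. After 5 min on a room-temperature plate, mice are placed on a 52 °C hotplate. Latency is the time to licking of fore- or hindpaws or flicking of hindpaws, with a 30 s cut-off. Two consecutive stable baseline latencies are taken, then latency is read 30 and 45 min after s.c. injection. % effect = (post − pre)/pre × 100.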

[13] = test system: Mus musculus; experiment: Antinociceptive activity in wild-type C57Bl/6J mouse assessed as increase in thermal-stimulus induced paw withdrawal latency at 60 mg/kg, sc measured after 30 mins by hot plate method relative to control; assay type: functional
Method in brief: (§5)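 TREK-1−/− and wild-type C57Bl/6J littermates came from heterozygous crosses, n=7. Dose was 60 mg/kg s.c. The 52 °C hotplate measured paw-lick latency, 30 s cut-off, with baseline from two stable pre-dose latencies.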

[14] = test system: Mus musculus; experiment: Antinociceptive activity in wild-type C57Bl/6J mouse assessed as increase in thermal-stimulus induced paw withdrawal latency at 60 mg/kg, sc measured after 45 mins by hot plate method relative to control; assay type: functional; method in brief: as §5
[15] = test system: Mus musculus; experiment: In vivo activation of TREK1 in C57Bl/6J mouse assessed as increase in thermal-stimulus induced paw withdrawal latency at 60 mg/kg, sc measured after 30 mins by hot plate method relative to control; assay type: functional; method in brief: as §5
[16] = test system: Mus musculus; experiment: Antinociceptive activity in TREK1 deficient C57Bl/6J mouse assessed as increase in thermal-stimulus induced paw withdrawal latency at 60 mg/kg, sc measured after 30 mins by hot plate method relative to control; assay type: functional; method in brief: as §5
[17] = test system: Mus musculus; experiment: Antinociceptive activity in CD1 mouse assessed as increase in thermal-stimulus induced paw withdrawal latency at 3 mg/kg, sc measured after 30 mins by hot plate method relative to control; assay type: functional; method in brief: as §4
[18] = test system: Mus musculus; experiment: In vivo activation of TREK1 in C57Bl/6J mouse assessed as increase in thermal-stimulus induced paw withdrawal latency at 60 mg/kg, sc measured after 45 mins by hot plate method relative to control; assay type: functional; method in brief: as §5
[19] = test system: Mus musculus; experiment: Antinociceptive activity in TREK1 deficient C57Bl/6J mouse assessed as increase in thermal-stimulus induced paw withdrawal latency at 60 mg/kg, sc measured after 45 mins by hot plate method relative to control; assay type: functional; method in brief: as §5

Structure (SMILES)	inhibition in vivo at 10 mg/kg [1] [%]	fold change (FC) [2]	fold change (FC) [3]	Activity [4] [%]	half-life [5] [min]	Drug metabolism [6]	fold change (FC) [7]	Activity [8] [%]	Drug metabolism [9]	fold change (FC) [10]	fold change (FC) [11]	Activity [12] [%]	Activity [13] [%]	Activity [14] [%]	Activity [15] [%]	Activity [16] [%]	Activity [17] [%]	Activity [18] [%]	Activity [19] [%]
CCOC(=O)/C(C#N)=C/c1ccc(O)c(O)c1	57.8	2.76	1	21.8	< 4	Metabolite_Detected	1.54	34.6	–	–	–	–	–	–	–	–	–	–	–
CCOC(=O)/C(C#N)=C/c1cc2ccccc2[nH]1	88.4	–	–	32.7	< 4	–	–	33.3	Metabolite_Detected	4.71	–	–	–	–	–	–	–	–	–
N#C/C(=C\c1cc2ccccc2[nH]1)C(=O)OC1CCCCC1	83.6	–	–	52.6	25 to 45	–	–	65.7	–	–	1.98	–	–	–	–	–	–	–	–
CN1CC[C@]23c4c5ccc(O)c4O[C@H]2[C@@H](O)C=C[C@H]3[C@H]1C5 [MORPHINE]	–	–	–	–	–	–	–	–	–	–	–	159.7	98.6	124.5	12.6	86.7	185	24.3	94.6
